In the library only some 3.1% were active in any assay of this set; here they are far more common.
Ecoli rRNA inh: inhibits bacterial ribosomal RNA function over humanized ribosomes; E. coli WT GFP vs humanized-ribosome RFP mutants, fluorescence, 24 h; hits give low values; DMSO median 0, no signal -100; GFP signal change (wild-type ribosome), % (test concentration not listed); hit rate 1.6% among 350,000;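 active means significant combined selectivity score with lowered wild-type GFP, culture density cut under 30%, mutant RFP and density less affected; inactive means any of these conditions unmet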
Env fusion inh: blocks HIV Env-driven cell-cell fusion. HeLa-JRFL Env/CEM21 cell fusion, luciferase. inhibition, % at 12.3 µM. hit rate 1.1% among 360,000;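 active means mean replicate inhibition score of at least 50 and every replicate individually at or above 50; inconclusive means only one of the two criteria met; inactive means mean below 50 and not all replicates reaching 50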
INS-1E GSIS act: primary screen for activators of insulin secretion dependent on glucose, INS-1E cells, GLuc reporter luminescence; INS-1E GLuc reporter insulin secretion, 2-3 h; activation, % at 16.6 µM; hit rate 0.61% among 370,000;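 active means lowest replicate activation of at least 40%, so every replicate reaches that level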
miR122 inh: inhibitors of miR-122 in Huh7 cells; Huh7 miR-122 Renilla luciferase sensor, 48 h; neutral wells = 0, positive control = 100; activation (reporter increase), % at 12.5 µM; hit rate 0.3% among 340,000; AID 602342;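 active means mean replicate activation score at least 90 and every replicate individually at or above 90; inconclusive means only one of the two criteria met; inactive means neither criterion met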;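 further: higher luciferase means less miR-122 activity so hits act as miR-122 inhibitors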
F508del corr: CFTR F508del correction in bronchial cells. AID 720511. CFBE cells, YFP halide quenching; stimulated with forskolin plus potentiator P3; % fluorescence drop versus neutral controls. activity (quench increase), % at 7.58 µM. hit rate 0.36% among 350,000;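 active means mean added fluorescence quench of at least 8% versus neutral control, with both replicates also reaching 8%; inconclusive means only one of the mean or replicate conditions met; inactive means mean below 8% and not both replicates reaching 8%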;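 further: cells transiently co-express mutant CFTR-F508del with the halide-sensitive YFP; corrector assay measuring rescue of mutant channel to the surface after 24 h compound exposure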
Cneo AK release: Cryptococcus neoformans lysis via adenylate kinase release | C. neoformans lysis, adenylate kinase release luminescence, 4 h; normalised: neutral wells 0, clomiphene wells 100 | lysis activity, % at 15 µM | hit rate 0.2% among 360,000;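 active means mean lysis activity across replicates of at least 80%, whatever share of replicates individually reach that level; inactive means mean lysis activity below 80%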
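Assay system: C. neoformans cells. Amount: yeast cell density of 5 × 10^6 cells/mL. Technique: AK luminescence. Buffer or medium: YPD. Times: static 4 h at 37 °C with compound, 1 h detection. Dosing: single-point compound dose. Read-out: lysis from increased AK signal.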
Of the large screens only hits and unclear results are named; the others gave an inactive call; [ ] = another dose, or the depositor's remark.

CN1[C@@H]2Cn3c(ccc(-c4ccncc4)c3=O)[C@H]1[C@@H](C(=O)Nc1nccs1)[C@@H]2CO	none (no result: Env fusion inh)
O=[N+]([O-])c1ccc(Sc2ccncn2)c([N+](=O)[O-])c1	INS-1E GSIS act 84 (no result: miR122 inh)
CCOC(=O)N(C)C[C@H]1OCc2ccccc2-c2ccccc2C(=O)N([C@@H](C)CO)C[C@@H]1C	none (no result: Env fusion inh, miR122 inh)
CSc1nsc(NC(=O)OCc2ccc(Cl)cc2)n1	none
CCOC(=O)C(=Cc1ccc(Br)cc1)C(=O)OCC	none
O=C(c1csc(Nc2cccc3ccccc23)n1)N1CCCC1	Ecoli rRNA inh -32
NNc1nc2c(-c3ccc(F)cc3)nnn2c2ccccc12	Ecoli rRNA inh -17
CC(C)n1c(SCc2ccccc2F)nc2c1c(=O)n(C)c(=O)n2C	none (no result: miR122 inh)
Cc1ccc(CNC(=O)c2ccc3nc4[nH]c5ccccc5c4nc3c2)cc1	INS-1E GSIS act 61 (no result: Ecoli rRNA inh, miR122 inh, F508del corr, Cneo AK release)
Cc1cc(C)cc(NC2=NC3(CCCCC3)N=C(N)N2)c1	miR122 inh 108.7 (no result: Ecoli rRNA inh, Env fusion inh, INS-1E GSIS act, F508del corr)
Oc1ccc(-c2csc(Nc3ncccn3)n2)cc1O	Ecoli rRNA inh -30 (no result: miR122 inh, Cneo AK release)
COc1cccc(C2C(=O)N(C3CCCCC3)CC(=O)N2Cc2ccc(F)cc2)c1 (stereo not given)	none (no result: Env fusion inh)
COCC(=O)N1CC(=O)N2[C@H](CO)[C@@H](c3ccc(Br)cc3)[C@@H]2C1	none (no result: Env fusion inh, miR122 inh, Cneo AK release)
COc1ccc2c(c1)CC[C@@H]1[C@@H]2CC[C@]2(C)[C@@H](C(C)=O)C[C@@H]12	none (no result: INS-1E GSIS act)
CCOC(=O)/C(C#N)=C/c1c[nH]c2ccccc12	none (no result: Ecoli rRNA inh, miR122 inh, F508del corr, Cneo AK release)
COc1cc(NS(=O)(=O)c2ccc(NC(=S)NC(=O)c3ccco3)cc2)nc(OC)n1	miR122 inh 243.5
COc1cc(CNc2ccc(N3CCN(C(C)=O)CC3)cc2)ccc1OCc1ccc(F)cc1	Ecoli rRNA inh -27 (no result: Cneo AK release)
CN1C(=O)c2cc(NC(=O)C3CCOCC3)ccc2OC[C@H]2O[C@@H](CC(=O)NCC3CC3)CC[C@@H]21	none
CCCCc1[nH]c(=O)c(C#N)c2c1CCCC2	INS-1E GSIS act 99 (no result: Ecoli rRNA inh, F508del corr, Cneo AK release)
COCCCNC(=O)C[C@H]1C[C@@]2(C(=O)OC)C(=C[C@H](C(C)(C)C)O[C@@H]2C)N(CCc2ccc(OC)c(OC)c2)C1=O	none (no result: miR122 inh, Cneo AK release)
COc1ccc2c3c(n(C)c2c1)[C@@H](CO)N(C)CC31CCN(C(=O)c2cccnc2)CC1	none (no result: Env fusion inh, miR122 inh, Cneo AK release)
CCc1ccc(C(=O)N2CCC(c3nc4ccccc4s3)CC2)cc1	none (no result: Ecoli rRNA inh, INS-1E GSIS act, F508del corr)
Cc1ccc(C)c(COC(=O)c2cccc(S(=O)(=O)N3CCCC3)c2)c1	none (no result: miR122 inh, Cneo AK release)
COc1cccc(C(O)c2ncc(-c3cccc(F)c3)[nH]2)c1 (stereo not given)	miR122 inh 114
CC(C)OCCCn1c(=S)[nH]c2ccc(N3CCOCC3)cc2c1=O	Env fusion inh 72 (no result: Ecoli rRNA inh, INS-1E GSIS act, F508del corr)
COc1cc(CNC(C)(C)CO)cc(Br)c1OCc1ccc(Cl)cc1Cl	INS-1E GSIS act 176 (no result: miR122 inh, F508del corr, Cneo AK release)
O=C(Nc1cccc(Cl)c1)Nc1nnc(CSCCOc2ccc(Cl)cc2)s1	INS-1E GSIS act 54 (no result: Ecoli rRNA inh, Env fusion inh, F508del corr)
COCCn1c(C)cc(C(=O)CSc2nnc(C)s2)c1C	Env fusion inh 63 (no result: Ecoli rRNA inh, INS-1E GSIS act, F508del corr)
O=[N+]([O-])c1ccc(/C=N/n2c(-c3cccnc3)n[nH]c2=S)cc1	none (no result: Ecoli rRNA inh, F508del corr)
COc1cc(/C=C(\C#N)c2nc3ccccc3[nH]2)cc(OC)c1O	F508del corr 10 (no result: miR122 inh, Cneo AK release)
C[C@@H]1CCCCO[C@@H](CN(C)C(=O)CCCN(C)C)[C@@H](C)CN([C@H](C)CO)C(=O)c2cc(NC(=O)Cc3ccccc3)ccc2O1	Cneo AK release 104
COc1cccc(-c2csc(NC(=O)C3CC3)n2)c1	none
COc1ccc(S(=O)(=O)N2CC[C@@H]3[C@H](CO)Nc4ccc(-c5ccc(C#N)cc5)cc4[C@@H]32)cc1	F508del corr inconclusive (no result: Env fusion inh)
C[C@@H]1CN([C@@H](C)CO)C(=O)c2cc(NS(=O)(=O)c3cccs3)ccc2O[C@@H](C)CCCCO[C@H]1CN(C)Cc1ccc(C(F)(F)F)cc1	Env fusion inh 58[16.7 µM]
COCCCN1C(=O)c2[nH]nc(-c3ccccc3O)c2C1c1ccc(Cl)cc1 (stereo not given)	none (no result: Ecoli rRNA inh, INS-1E GSIS act, F508del corr)
CCN(Cc1ccccc1)C(=O)c1cccnc1	none
CC#CCOCC1CNC(=O)O1 (stereo not given)	F508del corr 18 (no result: Ecoli rRNA inh, INS-1E GSIS act)
CC1CCc2nc(NC(=O)c3ccc(S(=O)(=O)N4CCCc5ccccc54)cc3)sc2C1 (stereo not given)	none (no result: Ecoli rRNA inh, Env fusion inh, INS-1E GSIS act, F508del corr)
COc1ccc2[nH]c(=O)c(CN(CC3CCCO3)C(=S)Nc3ccccc3)cc2c1 (stereo not given)	none (no result: miR122 inh, Cneo AK release)
CC(C)CC#Cc1ccc2c(c1)O[C@@H](CN(C)Cc1cccc(F)c1)[C@H](C)CN([C@@H](C)CO)S2(=O)=O	INS-1E GSIS act 95
C/C=C/c1ccc(OCCOc2cc(C=O)ccc2OC)c(OC)c1	none (no result: Ecoli rRNA inh, Env fusion inh, miR122 inh, F508del corr, Cneo AK release)
COc1ccc(-c2noc(CCC(=O)N3CCN(c4cccc(OC)c4)CC3)n2)cc1	Ecoli rRNA inh -32
CC(C)C[C@H](NC(=O)c1nc[nH]c1C(=O)NC1CCN(C(=O)OC(C)(C)C)CC1)C(=O)OCc1ccccc1	none
O=C(C1CCC1)N1CC2(C1)[C@H](c1ccccc1)[C@H](CO)N2C(=O)c1ccccn1	none (no result: Env fusion inh, miR122 inh, Cneo AK release)
C/C=C/c1ccccc1[C@H]1[C@@H](CO)N(C(=O)Nc2ccc(OC)cc2)[C@H]1C#N	none (no result: miR122 inh, Cneo AK release)
O=[N+]([O-])c1cccc(NC(=S)Nc2nc(-c3ccccc3Cl)cs2)c1	Env fusion inh 97 (no result: miR122 inh)
